“And” between values parts separate entries of the source, which are not always exact repeats. Equal values may be shown once.
Test system: HEK-293T
Assay: Multiplex assay against HEK293T
Format: toxicity, cell-based
Conditions: human
In short: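 Tubulin, mitochondrial-mass and membrane-permeability phenotypes are per cents of healthy-nucleus cells. Cells were gated by CellPathfinder machine learning into Hoechst high-intensity objects or normal cells, normal cells into healthy, pyknosed or fragmented nuclei, and pyknosed cells into mitotic or apoptotic. Before that, live cells stained at seeding with Hoechst33342, BioTracker Green Microtubule Cytoskeleton Dye, MitoTracker Red and Annexin V Alexa Fluor 680 were imaged on a CQ1 microscope at 37°C and 5% CO2 after compound addition.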

[1] = 12 h, 1 µM, compound concentration 1 uM
[2] = 12 h, 10 µM, compound concentration 10 uM
[3] = 24 h, 1 µM, compound concentration 1 uM
[4] = 24 h, 10 µM, compound concentration 10 uM
[5] = 48 h, 1 µM, compound concentration 1 uM
[6] = 48 h, 10 µM, compound concentration 10 uM

Which results are given for C[C@H](NC(=O)CNC(=O)c1cccc(Cl)c1)c1ccccc1?
Population Apoptotic (%) [1]: 33% and 48%; Population Fragmented Nuclei (%) [1]: 5% and 6%; Population Healthy Nuclei (%) [1]: 79% and 84%; Population Hoechst High Intensity Objects (%) [1]: 8% and 4%; Population Membrane Permeable-Phenotype (%) [1]: 0%; Population Mitochondria Different-Phenotype (%) [1]: 39% and 52%; Population Mitotic Cells (%) [1]: 66% and 51%; Population Normal (%) [1]: 91% and 95%; Population Pyknosed Nuclei (%) [1]: 15% and 9%; Population Tubulin-Different-Phenotype (%) [1]: 29% and 17%; Total Cell Count [1]: 449 and 384; Population Apoptotic (%) [2]: 41% and 58%; Population Fragmented Nuclei (%) [2]: 6% and 7%; Population Healthy Nuclei (%) [2]: 76% and 77%; Population Hoechst High Intensity Objects (%) [2]: 7% and 13%; Population Membrane Permeable-Phenotype (%) [2]: 0%; Population Mitochondria Different-Phenotype (%) [2]: 54% and 61%; Population Mitotic Cells (%) [2]: 58% and 41%; Population Normal (%) [2]: 92% and 86%; Population Pyknosed Nuclei (%) [2]: 17% and 15%; Population Tubulin-Different-Phenotype (%) [2]: 39% and 33%; Total Cell Count [2]: 362 and 272; Population Apoptotic (%) [3]: 23% and 45%; Population Fragmented Nuclei (%) [3]: 9% and 7%; Population Healthy Nuclei (%) [3]: 80% and 84%; Population Hoechst High Intensity Objects (%) [3]: 4% and 2%; Population Membrane Permeable-Phenotype (%) [3]: 1% and 0%; Population Mitochondria Different-Phenotype (%) [3]: 25% and 32%; Population Mitotic Cells (%) [3]: 76% and 54%; Population Normal (%) [3]: 95% and 97%; Population Pyknosed Nuclei (%) [3]: 10% and 7%; Population Tubulin-Different-Phenotype (%) [3]: 15% and 9%; Total Cell Count [3]: 646 and 476; Population Apoptotic (%) [4]: 43% and 58%; Population Fragmented Nuclei (%) [4]: 9% and 10%; Population Healthy Nuclei (%) [4]: 77% and 78%; Population Hoechst High Intensity Objects (%) [4]: 4% and 9%; Population Membrane Permeable-Phenotype (%) [4]: 0%; Population Mitochondria Different-Phenotype (%) [4]: 39% and 49%; Population Mitotic Cells (%) [4]: 56% and 41%; Population Normal (%) [4]: 95% and 90%; Population Pyknosed Nuclei (%) [4]: 12% and 11%; Population Tubulin-Different-Phenotype (%) [4]: 25% and 19%; Total Cell Count [4]: 505 and 303; Population Apoptotic (%) [5]: 19% and 30%; Population Fragmented Nuclei (%) [5]: 13%; Population Healthy Nuclei (%) [5]: 80% and 81%; Population Hoechst High Intensity Objects (%) [5]: 3% and 2%; Population Membrane Permeable-Phenotype (%) [5]: 0% and 2%; Population Mitochondria Different-Phenotype (%) [5]: 15% and 16%; Population Mitotic Cells (%) [5]: 80% and 70%; Population Normal (%) [5]: 96% and 97%; Population Pyknosed Nuclei (%) [5]: 5%; Population Tubulin-Different-Phenotype (%) [5]: 12% and 6%; Total Cell Count [5]: 984 and 606; Population Apoptotic (%) [6]: 44% and 35%; Population Fragmented Nuclei (%) [6]: 15% and 19%; Population Healthy Nuclei (%) [6]: 77% and 72%; Population Hoechst High Intensity Objects (%) [6]: 1% and 2%; Population Membrane Permeable-Phenotype (%) [6]: 0%; Population Mitochondria Different-Phenotype (%) [6]: 26% and 28%; Population Mitotic Cells (%) [6]: 55% and 64%; Population Normal (%) [6]: 98% and 97%; Population Pyknosed Nuclei (%) [6]: 7%; Population Tubulin-Different-Phenotype (%) [6]: 18% and 16%; Total Cell Count [6]: 735 and 462

For Cc1cc(C(C#N)c2ccc(Cl)cc2)c(Cl)cc1NC(=O)c1cc(I)cc(I)c1O (centres undefined) [CLOSANTEL], which “Population Apoptotic (%)” value [1] is on record?
The value was 6.57% and 5.41%.

And the “Population Fragmented Nuclei (%)” value [1]?
The value was 3.34% and 0.56%.

And the “Population Hoechst High Intensity Objects (%)” value [1]?
Its value is 0%.

What about the “Population Membrane Permeable-Phenotype (%)” value [1] of the same compound?
Its value is 1.66% and 0%.

And the “Population Mitotic Cells (%)” value [1]?
The value was 93.43% and 94.59%.

What about the “Population Normal (%)” value [1] of the same compound?
Its value is 100%.

And the “Population Pyknosed Nuclei (%)” value [1]?
Its value is 41.64% and 82.22%.

And the “Total Cell Count” value [1]?
The value was 329 and 180.

And the “Population Apoptotic (%)” value [2]?
The value was 9.49% and 11.94%.

What about the “Population Fragmented Nuclei (%)” value [2] of the same compound?
The value was 1.44% and 2.52%.

What about the “Population Hoechst High Intensity Objects (%)” value [2] of the same compound?
Its value is 0.29% and 0%.

What about the “Population Membrane Permeable-Phenotype (%)” value [2] of the same compound?
Its value is 0%.

What about the “Population Mitotic Cells (%)” value [2] of the same compound?
Its value is 90.51% and 88.06%.

What about the “Population Normal (%)” value [2] of the same compound?
Its value is 99.71% and 100%.

What about the “Population Pyknosed Nuclei (%)” value [2] of the same compound?
Its value is 39.37% and 84.28%.

And the “Total Cell Count” value [2]?
Its value is 349 and 159.

What about the “Population Apoptotic (%)” value [3] of the same compound?
The value was 9.09% and 12.78%.

And the “Population Fragmented Nuclei (%)” value [3]?
Its value is 2.28% and 0.53%.

What about the “Population Healthy Nuclei (%)” value [3] of the same compound?
The value was 72.62% and 29.1%.

What about the “Population Hoechst High Intensity Objects (%)” value [3] of the same compound?
Its value is 0.19% and 0%.

What about the “Population Membrane Permeable-Phenotype (%)” value [3] of the same compound?
Its value is 1.05% and 0%.

What about the “Population Mitochondria Different-Phenotype (%)” value [3] of the same compound?
Its value is 12.3% and 16.36%.

What about the “Population Mitotic Cells (%)” value [3] of the same compound?
The value was 90.91% and 87.22%.

And the “Population Normal (%)” value [3]?
Its value is 99.81% and 100%.

What about the “Population Pyknosed Nuclei (%)” value [3] of the same compound?
Its value is 25.1% and 70.37%.

And the “Population Tubulin-Different-Phenotype (%)” value [3]?
The value was 11.78% and 10.91%.

And the “Total Cell Count” value [3]?
Its value is 527 and 189.

What about the “Population Apoptotic (%)” value [4] of the same compound?
The value was 21.1% and 18.35%.

And the “Population Fragmented Nuclei (%)” value [4]?
The value was 2.28% and 2.25%.

And the “Population Healthy Nuclei (%)” value [4]?
Its value is 75.1% and 36.52%.

And the “Population Hoechst High Intensity Objects (%)” value [4]?
Its value is 0.21% and 2.73%.

And the “Population Membrane Permeable-Phenotype (%)” value [4]?
Its value is 0.83% and 1.54%.

What about the “Population Mitochondria Different-Phenotype (%)” value [4] of the same compound?
Its value is 12.15% and 7.69%.

And the “Population Mitotic Cells (%)” value [4]?
The value was 78.9% and 81.65%.

What about the “Population Normal (%)” value [4] of the same compound?
Its value is 99.79% and 97.27%.

And the “Population Pyknosed Nuclei (%)” value [4]?
Its value is 22.61% and 61.24%.

And the “Population Tubulin-Different-Phenotype (%)” value [4]?
Its value is 3.04% and 9.23%.

And the “Total Cell Count” value [4]?
The value was 483 and 183.

And the “Population Apoptotic (%)” value [5]?
Its value is 9.63% and 18.42%.

What about the “Population Fragmented Nuclei (%)” value [5] of the same compound?
The value was 3.24% and 1.21%.

What about the “Population Healthy Nuclei (%)” value [5] of the same compound?
Its value is 87.05% and 68.15%.

And the “Population Hoechst High Intensity Objects (%)” value [5]?
Its value is 0% and 0.8%.

What about the “Population Membrane Permeable-Phenotype (%)” value [5] of the same compound?
Its value is 4.96% and 1.78%.

What about the “Population Mitochondria Different-Phenotype (%)” value [5] of the same compound?
Its value is 11.57% and 23.67%.

And the “Population Mitotic Cells (%)” value [5]?
The value was 90.37% and 81.58%.

And the “Population Normal (%)” value [5]?
The value was 100% and 99.2%.

And the “Population Fragmented Nuclei (%)” value [6]?
The value was 2.8% and 1.44%.

And the “Population Healthy Nuclei (%)” value [6]?
The value was 87.9% and 66.19%.

And the “Population Hoechst High Intensity Objects (%)” value [6]?
The value was 0.07% and 0%.

What about the “Population Membrane Permeable-Phenotype (%)” value [6] of the same compound?
The value was 1.34% and 0.54%.

What about the “Population Mitochondria Different-Phenotype (%)” value [6] of the same compound?
Its value is 8.23% and 21.74%.

What about the “Population Mitotic Cells (%)” value [6] of the same compound?
Its value is 96.03% and 80%.

What about the “Population Normal (%)” value [6] of the same compound?
Its value is 99.93% and 100%.
